Data on 1 compound can be found in ChEMBL document CHEMBL4311948, “Exploring the Natural Piericidins as Anti-Renal Cell Carcinoma Agents Targeting Peroxiredoxin 1” (J Med Chem, 2019).

Active and inactive are the calls of the source. The calls are words filed in the database; no cut-off is given here.

Data set [1] deals with ACHN. The data set is described as follows: Down regulation of EGFR mRNA expression in human ACHN cells at 25 to 50 nM measured after 24 hrs by qRT-PCR analysis. In kind it is functional, cell-based.
Data set [2] deals with ACHN. Put plainly: Induction of apoptosis in human ACHN cells assessed as viable cells at 50 nM measured after 24 hrs by Annexin V-FITC/propidium iodide staining based flow cytometry (reference value: 100%). In kind it is functional. Particulars: read-out: Activity. (Flow cytometry measures light scatter and fluorescence of single cells or particles in a stream.)
Data set [3] relates to Mus musculus. The data set is described as follows: Up regulation of PRDX1 mRNA expression in human ACHN cells xenografted Balb/c nu/nu mouse at 0.8 mg/kg, ip administered once daily for 21 days measured post-last dose by qRT-PCR analysis. In kind it is functional, organism-based. For orientation: In xenograft studies the graft and the host belong to different species.
Data set [4] deals with ACHN. Put plainly: Induction of apoptosis in human ACHN cells assessed as early apoptotic cells at 50 nM measured after 24 hrs by Annexin V-FITC/propidium iodide staining based flow cytometry (reference value: 0%). In kind it is functional.
The next data set relates to HK-2. The data set is described as follows: Cytotoxicity against human HK2 cells assessed as reduction in cell viability measured after 72 hrs by CCK8 assay. In kind it is cell-based. The settings on record: HK-2, 72 h. In a few lines:
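Cells were grown in 10% FBS medium: MEM for ACHN, RPMI1640 for OS-RC-2 and 786-O, DMEM for HK-2. They were seeded at 400–800 cells/well in 384-well plates and treated with a range of compound concentrations or solvent control, with sorafenib as positive control. After 72 h, CCK-8 absorbance was read at 450 nm in triplicate, and IC50 was taken from dose-response curves.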

In data set [5] the target is T1, Peroxiredoxin-1 (Homo sapiens) (UniProt Q06830).
T1 sequence (whole entry): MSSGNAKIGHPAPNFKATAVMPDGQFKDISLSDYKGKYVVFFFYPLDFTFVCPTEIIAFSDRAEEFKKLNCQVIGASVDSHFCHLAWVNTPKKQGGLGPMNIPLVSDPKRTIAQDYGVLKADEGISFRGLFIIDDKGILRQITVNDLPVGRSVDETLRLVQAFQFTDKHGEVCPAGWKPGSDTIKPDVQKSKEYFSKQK
The data set is described as follows: Induction of PRDX1 nuclear translocation in human ACHN cells at 25 to 50 nM measured after 24 hrs by DAPI staining-based microscopic analysis. In kind it is cell-based. The method in brief: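 ACHN cells exposed 24 h to 25 or 50 nM, fixed in 4% paraformaldehyde 10 min and permeabilised with 0.5% Triton X-100. Blocked with 10% FBS, 4 °C, 12 h. Stained with anti-PRDX1 overnight, FITC secondary 2 h RT, DAPI nuclear counterstain. Confocal imaging scored mean fluorescence intensity (n = 9).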

For data set [6], the system named is ACHN. The data set is described as follows: Antitumor activity against human ACHN cells xenografted in Balb/c nu/nu mouse assessed as tumor weight at 0.8 mg/kg, ip administered once daily for 21 days measured post-last dose by caliper method (reference value: 0.55 +/- 0.13 g). In kind it is functional. The method in brief:
(§1)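 Male athymic Balb/c nu/nu mice, four weeks old, acclimatised 1 week. 10^7 ACHN cells in 0.2 mL PBS injected into the right flank. At about 150 mm3, mice randomised into PBS control or 0.8 mg/kg groups, dosed ip daily for three weeks. Tumours measured by caliper (volume = 0.5 × L × W²) with body weight recorded. Endpoint tumour weight, sections stained by H&E and TUNEL. Tissue lysed for immunoblot.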

Data set [7] deals with ACHN. Put plainly: Down regulation of LDHA mRNA expression in human ACHN cells at 25 to 50 nM measured after 24 hrs by qRT-PCR analysis. In kind it is functional, cell-based.
The subject of data set [8] is ACHN. The data set is described as follows: Induction of apoptosis in human ACHN cells assessed as necrotic cells at 50 nM measured after 48 hrs by Annexin V-FITC/propidium iodide staining based flow cytometry (reference value: 0%). In kind it is functional.
Data set [9] is described as follows: Toxicity in Balb/c nu/nu mouse xenografted with human ACHN cells assessed as decrease in body weight at 0.8 mg/kg, ip administered once daily for 21 days. The settings on record: in vivo, 504 h. The class given is organism-based. The method in brief:
as §1

Data set [10] relates to Mus musculus. The data set is described as follows: Up regulation of PRDX1 expression in human ACHN cells xenografted Balb/c nu/nu mouse at 0.8 mg/kg, ip administered once daily for 21 days measured post-last dose by immunoblot analysis. The class given is functional, organism-based. In a few lines:
as §1

Data set [11] concerns ACHN. Put plainly: Selectivity ratio of IC50 for cytotoxicity against human ACHN cells harboring shPRDX1 gene to IC50 for Cytotoxicity against human ACHN cells. In kind it is functional.
Data set [12] deals with ACHN. Put plainly: Down regulation of HIF1A mRNA expression in human ACHN cells at 25 to 50 nM measured after 24 hrs by qRT-PCR analysis. In kind it is functional, cell-based. (In qPCR the cycle at which signal appears reflects the starting amount.)

For orientation: IC50 means the concentration needed to halve the response being measured. Consider `C/C=C(\C)[C@H](O)[C@H](C)/C=C(C)/C=C/C/C(C)=C/Cc1nc(OC)c(OC)c(O)c1C` [PIERICIDIN A], for which the result (in the data set on ACHN [1]; in the data set with Mus musculus [3]; in data set [5]; in the data set with ACHN [7]; in the data set with Mus musculus [10]; with ACHN [12]) was Active. Further, the viability at 0.05 µM in the data set on ACHN [2] worked out at 81.9%. The Activity with ACHN [4] is 0.9%; with ACHN [6] it was 0.28 g; in the data set with ACHN [8] it was 75.6%; in [9], “Non-Toxic”. In addition, in the data set on HK-2, the concentration for half-maximal inhibition (IC50) was > 100 µM. Further, the “Ratio IC50” value in the data set with ACHN [11] is reported as 4.
